Source: ChEMBL document CHEMBL1255234, “daptomycin activity against Staphylococcus aureus following vancomycin exposure in an in vitro pharmacodynamic model with simulated endocardial vegetations” (Antimicrob Agents Chemother, 2008)
≈ marks a conversion by molar mass, not a printed value.

Columns and labels:
Staphylococcus aureus [1] = assay: Cmax in methicillin-susceptible Staphylococcus aureus 616 at 10 mg/kg administered daily for 4 days pretreated with 1 g vancomycin administered every 12 hrs for 4 days in in vitro pharmacokinetic-pharmacodynamic model with simulated endocardial vegetations; type: ADME, organism-based; design: dose 10 mg/kg; settings: in vivo, 96 h
Procedure, shortened: (§1)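 Duplicate samples taken from the model injection port over 0–192 h and stored at −70°C. Daptomycin assayed by Micrococcus luteus ATCC 9341 disk microbioassay (standards 2.5–150 mg/liter; detection limit 2.5 mg/liter). Vancomycin assayed by fluorescence polarization immunoassay (detection limit 2 mg/liter). Cmax and half-life derived by the trapezoidal method.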

Staphylococcus aureus [2] = assay: Cmax in methicillin-resistant Staphylococcus aureus 675 at 6 mg/kg administered daily for 4 days pretreated with 1 g vancomycin administered every 12 hrs for 4 days in in vitro pharmacokinetic-pharmacodynamic model with simulated endocardial vegetations; type: ADME, organism-based; design: dose 6 mg/kg; settings: in vivo, 96 h; procedure, shortened: as §1
Staphylococcus aureus [3] = assay: Antimicrobial activity against methicillin-susceptible Staphylococcus aureus 616 at 6 mg/kg administered daily for 8 days pretreated with 1 g vancomycin administered every 12 hrs for 4 days in in vitro pharmacokinetic-pharmacodynamic model with simulated endocardial vegetations; type: functional
Procedure, shortened: (§2)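 S. aureus SEVs (≈10^9 CFU/g inoculum in human cryoprecipitate plus platelets) suspended in a 250-ml one-compartment model at 37°C. Fresh medium pumped to simulate drug half-lives; drug given as boluses over 8 days; duplicate models. Two SEVs removed per model at each time point (0–192 h), homogenized, plated on TSA 35°C 24 h. Log10 CFU/g reduction read from time-kill curves; detection limit 2.0 log10 CFU/g.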

Staphylococcus aureus [4] = assay: Antimicrobial activity against methicillin-susceptible Staphylococcus aureus at 6 mg/kg administered daily for 4 days after 4 days of growth without antibiotic in in vitro pharmacokinetic-pharmacodynamic model with simulated endocardial vegetations
Staphylococcus aureus [5] = assay: Half life in methicillin-resistant Staphylococcus aureus WB2 at 1 g administered every 12 hrs for 4 days in in vitro pharmacokinetic-pharmacodynamic model with simulated endocardial vegetations; type: ADME, organism-based; settings: in vivo; procedure, shortened: as §1
Staphylococcus aureus [6] = assay: Cmax in methicillin-resistant Staphylococcus aureus WB1 at 6 mg/kg administered daily for 4 days pretreated with 1 g vancomycin administered every 12 hrs for 4 days in in vitro pharmacokinetic-pharmacodynamic model with simulated endocardial vegetations; type: ADME, organism-based; design: dose 6 mg/kg; settings: in vivo, 96 h; procedure, shortened: as §1
Staphylococcus aureus [7] = assay: Half life in methicillin-susceptible Staphylococcus aureus 616 at 10 mg/kg administered daily for 4 days pretreated with 1 g vancomycin administered every 12 hrs for 4 days in in vitro pharmacokinetic-pharmacodynamic model with simulated endocardial vegetations; type: ADME, organism-based; design: dose 10 mg/kg; settings: in vivo, 96 h; procedure, shortened: as §1
Staphylococcus aureus [8] = assay: Antimicrobial activity against methicillin-susceptible Staphylococcus aureus 616 at 6 mg/kg administered daily for 8 days in in vitro pharmacokinetic-pharmacodynamic model with simulated endocardial vegetations; type: functional; procedure, shortened: as §2
Staphylococcus aureus [9] = assay: Cmax in methicillin-resistant Staphylococcus aureus WB2 at 6 mg/kg administered daily for 4 days pretreated with 1 g vancomycin administered every 12 hrs for 4 days in in vitro pharmacokinetic-pharmacodynamic model with simulated endocardial vegetations; type: ADME, organism-based; design: dose 6 mg/kg; settings: in vivo, 96 h; procedure, shortened: as §1
Staphylococcus aureus [10] = assay: Antimicrobial activity against methicillin-resistant Staphylococcus aureus WB2
Staphylococcus aureus [11] = assay: AUC(0-24 hrs)/MIC(broth) in methicillin-susceptible Staphylococcus aureus 616 at 1 g administered every 12 hrs for 4 days in in vitro pharmacokinetic-pharmacodynamic model with simulated endocardial vegetations; type: functional
Procedure, shortened: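 S. aureus simulated endocardial vegetations (fibrin/platelet clots, ~10^9 CFU/g) suspended in a 250-ml one-compartment model at 37°C, medium pumped to mimic half-life; vancomycin bolus every 12 h (target Cmax 30, Cmin 10 mg/liter) for 4 days. Duplicate runs. Drug levels by fluorescence polarization immunoassay; AUC0-24 by trapezoidal method, divided by broth microdilution MIC (CLSI).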

Staphylococcus aureus [12] = assay: Half life in methicillin-susceptible Staphylococcus aureus 616 at 6 mg/kg administered daily for 4 days pretreated with 1 g vancomycin administered every 12 hrs for 4 days in in vitro pharmacokinetic-pharmacodynamic model with simulated endocardial vegetations; type: ADME, organism-based; design: dose 6 mg/kg; settings: in vivo, 96 h; procedure, shortened: as §1
Staphylococcus aureus [13] = assay: Antimicrobial activity against methicillin-susceptible Staphylococcus aureus 616 at 6 mg/kg administered daily for 4 days pretreated with 1 g vancomycin administered every 12 hrs for 4 days in in vitro pharmacokinetic-pharmacodynamic model with simulated endocardial vegetations; type: functional; procedure, shortened: as §2
Staphylococcus aureus [14] = assay: Half life in methicillin-resistant Staphylococcus aureus WB1 at 6 mg/kg administered daily for 4 days pretreated with 1 g vancomycin administered every 12 hrs for 4 days in in vitro pharmacokinetic-pharmacodynamic model with simulated endocardial vegetations; type: ADME, organism-based; design: dose 6 mg/kg; settings: in vivo, 96 h; procedure, shortened: as §1
Staphylococcus aureus [15] = assay: Cmax in methicillin-resistant Staphylococcus aureus 36132 at 6 mg/kg administered daily for 4 days pretreated with 1 g vancomycin administered every 12 hrs for 4 days in in vitro pharmacokinetic-pharmacodynamic model with simulated endocardial vegetations; type: ADME, organism-based; design: dose 6 mg/kg; settings: in vivo, 96 h; procedure, shortened: as §1
Staphylococcus aureus [16] = assay: Antimicrobial activity against methicillin-susceptible Staphylococcus aureus 616; type: functional
Procedure, shortened: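 MIC by broth microdilution in SMHB or by Etest, following CLSI guidelines. MBC defined as 99.9% killing of the starting inoculum, from 5 μl of the MIC well and all other growth-inhibited wells plated onto agar.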

Staphylococcus aureus [17] = assay: Cmax in methicillin-susceptible Staphylococcus aureus 616 at 6 mg/kg administered daily for 4 days pretreated with 1 g vancomycin administered every 12 hrs for 4 days in in vitro pharmacokinetic-pharmacodynamic model with simulated endocardial vegetations; type: ADME, organism-based; design: dose 6 mg/kg; settings: in vivo, 96 h; procedure, shortened: as §1
Staphylococcus aureus [18] = assay: Antimicrobial activity against methicillin-susceptible Staphylococcus aureus 616 at 6 mg/kg administered daily for 4 days in in vitro pharmacokinetic-pharmacodynamic model with simulated endocardial vegetations; type: functional
Procedure, shortened: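 SEVs (clot of cryoprecipitate, platelets and organism) were suspended in a 250-ml, 37°C model with bolus dosing and pump clearance simulating half-lives. Daptomycin was given every 24 h (Cmax 98.6, Cmin 6.2 mg/liter) after 4 days of vancomycin 1 g q12h or no treatment. SEVs were sampled to 192 h, homogenized and plated (35°C, 24 h) for CFU/g; T99.9 was derived. Runs were done in duplicate.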

Staphylococcus aureus [19] = assay: microbe, parasite or virus in culture; settings: 36132
Staphylococcus aureus [20] = assay: Antimicrobial activity against methicillin-resistant Staphylococcus aureus WB1
Staphylococcus aureus [21] = assay: Half life in methicillin-resistant Staphylococcus aureus WB2 at 6 mg/kg administered daily for 4 days pretreated with 1 g vancomycin administered every 12 hrs for 4 days in in vitro pharmacokinetic-pharmacodynamic model with simulated endocardial vegetations; type: ADME, organism-based; design: dose 6 mg/kg; settings: in vivo, 96 h; procedure, shortened: as §1
Staphylococcus aureus [22] = assay: microbe, parasite or virus in culture; settings: 675
Staphylococcus aureus [23] = assay: Half life in methicillin-resistant Staphylococcus aureus 675 at 6 mg/kg administered daily for 4 days pretreated with 1 g vancomycin administered every 12 hrs for 4 days in in vitro pharmacokinetic-pharmacodynamic model with simulated endocardial vegetations; type: ADME, organism-based; design: dose 6 mg/kg; settings: in vivo, 96 h; procedure, shortened: as §1
Staphylococcus aureus [24] = assay: Half life in methicillin-resistant Staphylococcus aureus 36132 at 6 mg/kg administered daily for 4 days pretreated with 1 g vancomycin administered every 12 hrs for 4 days in in vitro pharmacokinetic-pharmacodynamic model with simulated endocardial vegetations; type: ADME, organism-based; design: dose 6 mg/kg; settings: in vivo, 96 h; procedure, shortened: as §1
Staphylococcus aureus [25] = assay: Half life in methicillin-resistant Staphylococcus aureus 36132 at 1 g administered every 12 hrs for 4 days in in vitro pharmacokinetic-pharmacodynamic model with simulated endocardial vegetations; type: ADME, organism-based; settings: in vivo; procedure, shortened: as §1
Staphylococcus aureus [26] = assay: Cmax in methicillin-resistant Staphylococcus aureus WB2 at 1 g administered every 12 hrs for 4 days in in vitro pharmacokinetic-pharmacodynamic model with simulated endocardial vegetations; type: ADME, organism-based; design: dose 1 g; settings: in vivo; procedure, shortened: as §1
Staphylococcus aureus [27] = assay: Cmax in methicillin-resistant Staphylococcus aureus 36132 at 1 g administered every 12 hrs for 4 days in in vitro pharmacokinetic-pharmacodynamic model with simulated endocardial vegetations; type: ADME, organism-based; design: dose 1 g; settings: in vivo; procedure, shortened: as §1
Staphylococcus aureus [28] = assay: Half life in methicillin-resistant Staphylococcus aureus WB1 at 1 g administered every 12 hrs for 4 days in in vitro pharmacokinetic-pharmacodynamic model with simulated endocardial vegetations; type: ADME, organism-based; settings: in vivo; procedure, shortened: as §1
Staphylococcus aureus [29] = assay: Half life in methicillin-resistant Staphylococcus aureus 675 at 1 g administered every 12 hrs for 4 days in in vitro pharmacokinetic-pharmacodynamic model with simulated endocardial vegetations; type: ADME, organism-based; settings: in vivo; procedure, shortened: as §1
Staphylococcus aureus [30] = assay: Cmax in methicillin-resistant Staphylococcus aureus WB1 at 1 g administered every 12 hrs for 4 days in in vitro pharmacokinetic-pharmacodynamic model with simulated endocardial vegetations; type: ADME, organism-based; design: dose 1 g; settings: in vivo; procedure, shortened: as §1
Staphylococcus aureus [31] = assay: Cmax in methicillin-susceptible Staphylococcus aureus 616 at 1 g administered every 12 hrs for 4 days in in vitro pharmacokinetic-pharmacodynamic model with simulated endocardial vegetations; type: ADME, organism-based; design: dose 1 g; settings: in vivo; procedure, shortened: as §1
Staphylococcus aureus [32] = assay: Half life in methicillin-susceptible Staphylococcus aureus 616 at 1 g administered every 12 hrs for 4 days in in vitro pharmacokinetic-pharmacodynamic model with simulated endocardial vegetations; type: ADME, organism-based; settings: in vivo; procedure, shortened: as §1
Staphylococcus aureus [33] = assay: Cmax in methicillin-resistant Staphylococcus aureus 675 at 1 g administered every 12 hrs for 4 days in in vitro pharmacokinetic-pharmacodynamic model with simulated endocardial vegetations; type: ADME, organism-based; design: dose 1 g; settings: in vivo; procedure, shortened: as §1

## CCCCCCCCCC(=O)N[C@@H](Cc1c[nH]c2ccccc12)C(=O)N[C@H](CC(N)=O)C(=O)N[C@@H](CC(=O)O)C(=O)N[C@@H]1C(=O)NCC(=O)N[C@@H](CCCN)C(=O)N[C@@H](CC(=O)O)C(=O)N[C@H](C)C(=O)N[C@@H](CC(=O)O)C(=O)NCC(=O)N[C@H](CO)C(=O)N[C@@H]([C@H](C)CC(=O)O)C(=O)N[C@@H](CC(=O)c2ccccc2N)C(=O)O[C@@H]1C
Staphylococcus aureus [1]
  Cmax: 160.2 µg/mL
Staphylococcus aureus [2]
  Cmax: 107.2 µg/mL
Staphylococcus aureus [3]
  T99.9%: 6.6 h
Staphylococcus aureus [4]
  T99.9%: 34.9 h
Staphylococcus aureus [5]
  t1/2: 5.3 h
Staphylococcus aureus [6]
  Cmax: 98.3 µg/mL
Staphylococcus aureus [7]
  t1/2: 9.3 h
Staphylococcus aureus [8]
  T99.9%: 4.8 h
Staphylococcus aureus [9]
  Cmax: 106.1 µg/mL
Staphylococcus aureus [10]
  MIC: 0.25 µg/mL (≈ 0.154 µM)
Staphylococcus aureus [11]
  RatioAUC/MIC: 536.4
Staphylococcus aureus [12]
  t1/2: 8.4 h
Staphylococcus aureus [13]
  T99.9%: 9.46 h
Staphylococcus aureus [14]
  t1/2: 7.9 h
Staphylococcus aureus [15]
  Cmax: 109.3 µg/mL
Staphylococcus aureus [16]
  MIC: 0.125 µg/mL (≈ 0.0771 µM)
Staphylococcus aureus [17]
  Cmax: 106.8 µg/mL
Staphylococcus aureus [18]
  T99.9%: 10.9 h
Staphylococcus aureus [19]
  MIC: 0.25 µg/mL (≈ 0.154 µM)
Staphylococcus aureus [20]
  MIC: 0.25 µg/mL (≈ 0.154 µM)
Staphylococcus aureus [21]
  t1/2: 7.6 h
Staphylococcus aureus [22]
  MIC: 0.25 µg/mL (≈ 0.154 µM)
Staphylococcus aureus [23]
  t1/2: 8 h
Staphylococcus aureus [24]
  t1/2: 8.8 h

## CN[C@H](CC(C)C)C(=O)N[C@H]1C(=O)N[C@@H](CC(N)=O)C(=O)N[C@H]2C(=O)N[C@H]3C(=O)N[C@H](C(=O)N[C@H](C(=O)O)c4cc(O)cc(O)c4-c4cc3ccc4O)[C@H](O)c3ccc(c(Cl)c3)Oc3cc2cc(c3O[C@@H]2O[C@H](CO)[C@@H](O)[C@H](O)[C@H]2O[C@H]2C[C@](C)(N)[C@H](O)[C@H](C)O2)Oc2ccc(cc2Cl)[C@H]1O [VANCOMYCIN]
Staphylococcus aureus [25]
  t1/2: 6.9 h
Staphylococcus aureus [26]
  Cmax: 33.4 µg/mL
Staphylococcus aureus [27]
  Cmax: 31.4 µg/mL
Staphylococcus aureus [5]
  t1/2: 5.3 h
Staphylococcus aureus [28]
  t1/2: 6.6 h
Staphylococcus aureus [29]
  t1/2: 7.2 h
Staphylococcus aureus [30]
  Cmax: 32.8 µg/mL
Staphylococcus aureus [31]
  Cmax: 31.7 µg/mL
Staphylococcus aureus [32]
  t1/2: 7.4 h
Staphylococcus aureus [33]
  Cmax: 32.9 µg/mL
